# Laboratory results: ChEMBL document CHEMBL1125163, “Evolution of a series of peptidoleukotriene antagonists: synthesis and structure-activity relationships of 1,6-disubstituted indoles and indazoles” (J Med Chem, 1990)
# Calls of active or inactive are those of the source. The rule behind the calls is not given here.
# Species on record: Cavia porcellus
# Assay: Percent inhibition of the LTE4- induced contraction of guinea pig tracheal spirals at the concentration of 5 uM
# Assay type: functional
# Conditions: Trachea
# Method in brief: (§1)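 Guinea pig trachea cut into spiral strips, each trachea split into paired sections. Tissue bath at 37 °C in modified Krebs buffer gassed with 95% O2/5% CO2, 2 g resting tension, 60 min stabilization. After reproducible responses to 10 nM LTE4, compound was added for 10 min, then LTE4 challenge repeated. Percent inhibition is the 2nd vs 3rd response, adjusted by subtracting the vehicle-treated paired section. Paired t test, p < 0.05.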
row,Compound,inhibition at 5 µM [%]
1,CCCCCCOc1ccc(COc2ccccc2C(=O)O)cc1,40
2,CCCCCCCC(=O)Nc1ccc2ccn(Cc3ccc(C(=O)O)cc3OC)c2c1,53
3,C/C=C/C=C/C(=O)Nc1ccc2ccn(Cc3ccc(C(=O)O)cc3OC)c2c1,28
4,CCCC(=O)Nc1ccc2ccn(Cc3ccc(C(=O)O)cc3OC)c2c1,42
5,COc1cc(C(=O)O)ccc1Cn1ccc2ccc(NC(=O)Cc3ccccc3)cc21,71

# Test system: Cavia porcellus
# Assay: Percent protection was determined from the time delay to the onset of dyspnea compared to that of control guinea pig at a concentration of 126 uM/kg
# Assay type: functional
# Conditions: not given
# Method in brief: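 Conscious guinea pigs were pretreated ip with indomethacin (10 mg/kg) and propranolol (5 mg/kg). Compound was given orally in poly(ethylene glycol) 60 min before challenge with aerosolized 60 µM LTD4 for up to 5 min. End point was labored abdominal breathing, scored blind. % protection = (drug time − mean control time)/(max aerosol time − mean control time) × 100, with at least two vehicle animals per run.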
row,Compound,Protection [%]
1,CCCCOC(=O)Nc1ccc2cnn(Cc3ccc(C(=O)O)cc3OC)c2c1,33

# Species on record: Cavia porcellus
# Assay: Percent inhibition of the LTE4- induced contraction of guinea pig tracheal spirals at the concentration of 1.0 uM; Not significant
# Assay type: functional
# Conditions: Trachea
# Method in brief: as §1
row,Compound,inhibition
1,COc1cc(C(=O)O)ccc1Cn1ccc2ccc(NC(=O)OC3CCCCC3)cc21,inactive

# Species on record: Cavia porcellus
# Assay: Percent inhibition of the LTE4- induced contraction of guinea pig tracheal spirals at the concentration of 3.3 uM
# Assay type: functional
# Conditions: Trachea
# Method in brief: as §1
row,Compound,inhibition at 3.3 µM [%]
1,COc1cc(C(=O)O)ccc1Cn1ccc2ccc(NC(=O)NC(C)(C)C)cc21,24
2,COc1cc(C(=O)O)ccc1Cn1ccc2ccc(NC(=O)C(C)c3ccccc3)cc21 (stereo unspecified),59
3,COc1cc(C(=O)O)ccc1Cn1ccc2ccc(NC(=O)OC(C)(C)C)cc21,10
4,COc1cc(C(=O)O)ccc1Cn1ccc2ccc(NC(=O)OC3CCOC3)cc21 (stereo unspecified),70
5,COc1cc(C(=O)O)ccc1Cn1ccc2ccc(NC(=O)NC3CCCCC3)cc21,34
6,COc1cc(C(=O)O)ccc1Cn1ccc2ccc(NC(=O)C(c3ccccc3)c3ccccc3)cc21,38
7,COc1cc(C(=O)O)ccc1Cn1ccc2ccc(NC(=O)C(C)(C)c3ccccc3)cc21,23
8,CCCCCCNC(=O)Nc1ccc2ccn(Cc3ccc(C(=O)O)cc3OC)c2c1,51
9,COc1cc(C(=O)O)ccc1Cn1ccc2ccc(NC(=O)C(OC)c3ccccc3)cc21 (stereo unspecified),52

# Species on record: Cavia porcellus
# Assay: Percent inhibition of the LTE4- induced contraction of guinea pig tracheal spirals at the concentration of 1 uM
# Assay type: functional
# Conditions: Trachea
# Method in brief: as §1
row,Compound,inhibition at 1 µM [%]
1,CCCCNC(=O)Nc1ccc2ccn(Cc3ccc(C(=O)O)cc3OC)c2c1,39
2,CCCCC(CC)C(=O)Nc1ccc2ccn(Cc3ccc(C(=O)O)cc3OC)c2c1 (stereo unspecified),59
3,COc1cc(C(=O)O)ccc1Cn1ccc2ccc(NC(=O)C3CCCC3)cc21,58
4,CCCc1c(OCc2ccc(C(=O)O)cc2OC)ccc(C(C)=O)c1O,38
5,CCC(C(=O)Nc1ccc2ccn(Cc3ccc(C(=O)O)cc3OC)c2c1)c1ccccc1 (stereo unspecified),65
6,COc1cc(C(=O)O)ccc1Cn1ccc2ccc(NC(=O)NC3CCCC3)cc21,73

# Species on record: Cavia porcellus
# Assay: Percent inhibition of the LTE4- induced contraction of guinea pig tracheal spirals at the concentration of 0.33 uM
# Assay type: functional
# Conditions: Trachea
# Method in brief: as §1
row,Compound,inhibition at 0.33 µM [%]
1,CCC(C(=O)Nc1ccc2cnn(Cc3ccc(C(=O)O)cc3OC)c2c1)c1ccccc1 (stereo unspecified),30
2,CCCCOC(=O)Nc1ccc2cnn(Cc3ccc(C(=O)O)cc3OC)c2c1,56
3,CCCCC(CC)C(=O)Nc1ccc2cnn(Cc3ccc(C(=O)O)cc3OC)c2c1 (stereo unspecified),56
4,COc1cc(C(=O)O)ccc1Cn1ccc2ccc(NC(=O)CC3CCCCC3)cc21,53
5,COc1cc(C(=O)O)ccc1Cn1ccc2ccc(NC(=O)OC(C)C)cc21,24
6,CCC(CC)OC(=O)Nc1ccc2ccn(Cc3ccc(C(=O)O)cc3OC)c2c1,31
7,CCC(C(=O)Nc1ccc2ccn(Cc3ccc(C(=O)O)cc3OC)c2c1)C1CCCCC1 (stereo unspecified),18

# Species on record: Cavia porcellus
# Assay: Percent inhibition of the LTE4- induced contraction of guinea pig tracheal spirals at the concentration of 5 uM; Not significant
# Assay type: functional
# Conditions: Trachea
# Method in brief: as §1
row,Compound,inhibition
1,CCCCCCCCCCCC(=O)Nc1ccc2ccn(Cc3ccc(C(=O)O)cc3OC)c2c1,inactive

# Species on record: Cavia porcellus
# Assay: Percent inhibition of the LTE4- induced contraction of guinea pig tracheal spirals at the concentration of 0 uM; Not significant
# Assay type: functional
# Conditions: Trachea
# Method in brief: as §1
row,Compound,inhibition
1,COc1cc(C(=O)O)ccc1Cn1ccc2ccc(NC(C)=O)cc21,inactive

# Species on record: Cavia porcellus
# Assay: Percent inhibition of the BaCl2 - induced contraction of guinea pig tracheal spirals at concentration of 100 uM
# Assay type: functional
# Conditions: Trachea
# Method in brief: (§2)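 Guinea pig tracheal strips contracted with barium chloride. Compound was tested at 100 µM, and the read-out is percent inhibition of the BaCl2-induced contraction.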
row,Compound,inhibition at 100 µM [%]
1,CCCCOC(=O)Nc1ccc2cnn(Cc3ccc(C(=O)O)cc3OC)c2c1,41
2,COc1cc(C(=O)O)ccc1Cn1ncc2ccc(NC(=O)OC3CCCC3)cc21,44

# Test system: not listed separately
# Assay: Selectivity ratio of the compound
# Assay type: functional
# Conditions: not given
row,Compound,Selectivity ratio
1,CCCCCCOc1ccc(COc2ccccc2C(=O)O)cc1,10
2,CCCc1c(OCc2ccc(C(=O)O)cc2OC)ccc(C(C)=O)c1O,50

# Species on record: Cavia porcellus
# Assay: Percent inhibition of the LTE4- induced contraction of guinea pig tracheal spirals at concentration of 10 uM; Not significant
# Assay type: functional, organism-based
# Conditions: Trachea
# Method in brief: as §1
row,Compound,inhibition
1,CCCCCC(=O)Nc1cccc2cnn(Cc3ccc(C(=O)O)cc3OC)c12,inactive

# Species on record: Cavia porcellus
# Assay: Percent inhibition of the LTE4- induced contraction of guinea pig tracheal spirals at the concentration of 0.1 uM
# Assay type: functional
# Conditions: Trachea
# Method in brief: as §1
row,Compound,inhibition at 0.1 µM [%]
1,COc1cc(C(=O)O)ccc1Cn1ccc2ccc(NC(=O)CC3CCCC3)cc21,34
2,COc1cc(C(=O)O)ccc1Cn1ccc2ccc(NC(=O)OC3CCC3)cc21,27
3,COc1cc(C(=O)O)ccc1Cn1ncc2ccc(NC(=O)OC3CCCC3)cc21,65
4,COc1cc(C(=O)O)ccc1Cn1ncc2ccc(NC(=O)CC3CCCC3)cc21,83

# Test system: Cysteinyl leukotriene receptor (Cavia porcellus)
# Assay: Inhibition of the LTE4- induced contraction of guinea pig tracheal spirals at 10 uM.
# Conditions: Trachea
row,inhibition [%],Compound
1,29,COc1cc(C(=O)O)ccc1Cn1ccc2ccc(NC(=O)Cc3ccc(C)cc3)cc21
2,52,CCCCCCNc1ccc2ccn(Cc3ccc(C(=O)O)cc3OC)c2c1
3,18,CCCC/N=C(\S)Nc1ccc2ccn(Cc3ccc(C(=O)O)cc3OC)c2c1
4,22,CCC(C(=O)Nc1ccc2cn(Cc3ccc(C(=O)O)cc3OC)nc2c1)c1ccccc1 (stereo unspecified)
5,13,CCCCCC(=O)Nc1ccc2nn(Cc3ccccc3C(=O)O)cc2c1
6,62,CCCCCC(=O)Nc1ccc2cnn(Cc3ccc(C(=O)O)cc3)c2c1
7,57,COc1cc(C(=O)O)ccc1Cn1ccc2ccc(NC(=O)NCc3ccccc3)cc21
8,50,CCCCOC(=O)Nc1ccc2cn(Cc3ccc(C(=O)O)cc3OC)nc2c1
9,34,CCCCC(C(=O)Nc1ccc2ccn(Cc3ccc(C(=O)O)cc3OC)c2c1)c1ccccc1 (stereo unspecified)
10,40,COc1cc(C(=O)O)ccc1Cn1ccc2ccc(NC(=O)C(F)(F)C(F)(F)C(F)(F)F)cc21
11,42,COc1cc(C(=O)O)ccc1Cn1ccc2ccc(NC(=O)Nc3ccccc3C(F)(F)F)cc21
12,29,CCCCCC(=O)Nc1cccc2c1ccn2Cc1ccc(C(=O)O)cc1OC
13,62,COc1cc(C(=O)O)ccc1Cn1ccc2ccc(NC(=O)CCc3ccccc3)cc21
14,13,COc1cc(C(=O)O)ccc1Cn1ccc2ccc(NC(=O)Cc3ccc(C(F)(F)F)cc3)cc21
15,77,COc1cc(C(=O)O)ccc1Cn1ccc2ccc(NC(=O)Cc3cccs3)cc21
16,14,COc1cc(C(=O)O)ccc1Cn1ccc2ccc(NC(=O)c3ccccc3)cc21
17,19,CCN(CC)C(=O)Nc1ccc2ccn(Cc3ccc(C(=O)O)cc3OC)c2c1
18,73,COc1cc(C(=O)O)ccc1Cn1ccc2ccc(NC(=O)CCCc3ccccc3)cc21
19,47,C#CCCC(=O)Nc1ccc2ccn(Cc3ccc(C(=O)O)cc3OC)c2c1
20,44,COc1cc(C(=O)O)ccc1Cn1ccc2ccc(NC(=O)Cc3ccc(Cl)cc3)cc21

# Species on record: Cavia porcellus
# Assay: Percent inhibition of the LTE4- induced contraction of guinea pig tracheal spirals at the concentration of 1.0 uM
# Assay type: functional
# Conditions: Trachea
# Method in brief: as §1
row,Compound,inhibition at 1 µM [%]
1,COc1cc(C(=O)O)ccc1Cn1ccc2ccc(NC(=O)OC3CC=CCC3)cc21 (stereo unspecified),47
2,CCCCCCOC(=O)Nc1ccc2ccn(Cc3ccc(C(=O)O)cc3OC)c2c1,30
3,COc1cc(C(=O)O)ccc1Cn1ccc2ccc(NC(=O)C(c3ccccc3)C3CCCC3)cc21 (stereo unspecified),27
4,CCCC(C(=O)Nc1ccc2ccn(Cc3ccc(C(=O)O)cc3OC)c2c1)C1CCCC1 (stereo unspecified),62

# Species on record: Cavia porcellus
# Assay: (§3) Percent inhibition of the BaCl2 - induced contraction of guinea pig tracheal spirals at concentration of 100 uM; Not significant
# Assay type: functional
# Conditions: Trachea
# Method in brief: as §2
row,Compound,inhibition
1,CCC(C(=O)Nc1ccc2cnn(Cc3ccc(C(=O)O)cc3OC)c2c1)c1ccccc1 (stereo unspecified),inactive

# Test system: not listed separately
# Assay: pKB value of the compound
# Conditions: not given
# Method in brief: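 Guinea pig tracheal strips at 37 °C in Krebs buffer. Cumulative LTE4 concentration-response curves were built in log increments, with responses expressed as % of the maximum to 30 µM carbachol. Antagonist was incubated 30 min before the curve, with vehicle on paired controls. EC50 came from linear regression. KB = [antagonist]/(dose ratio − 1) by the Furchgott method. One curve per tissue.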
row,pKB,Compound
1,5.1,CCCCCCOc1ccc(COc2ccccc2C(=O)O)cc1
2,6.4,CCCc1c(OCc2ccc(C(=O)O)cc2OC)ccc(C(C)=O)c1O

# Test system: Cysteinyl leukotriene receptor (Cavia porcellus)
# Assay: Inhibition of the LTE4- induced contraction of guinea pig tracheal spirals at 10 uM; Not significant.
# Conditions: Trachea
row,inhibition,Compound
1,inactive,CCCCCC(=O)Nc1ccc2c(cnn2Cc2ccccc2C(=O)O)c1
2,inactive,CCCCCCCCCC(=O)Nc1ccc2ccn(Cc3ccc(C(=O)O)cc3OC)c2c1
3,inactive,CCCCN(C)C(=O)Nc1ccc2ccn(Cc3ccc(C(=O)O)cc3OC)c2c1
4,inactive,CCCCCC(=O)Nc1ccc2cn(Cc3ccccc3C(=O)O)nc2c1
5,inactive,COc1cc(C(=O)O)ccc1Cn1ccc2ccc(NC(=O)CCCC(C)=O)cc21
6,inactive,CCCCCC(=O)Nc1ccc2nn(Cc3ccc(C(=O)O)cc3)cc2c1
7,inactive,COc1cc(C(=O)O)ccc1Cn1ccc2ccc(NC(=O)Cc3ccc4ccccc4c3)cc21
8,inactive,COc1cc(C(=O)O)ccc1Cn1ccc2ccc(NC(=O)CCCCCNC(C)=O)cc21
9,inactive,COc1cc(C(=O)O)ccc1Cn1ccc2ccc(NC(=O)CCCCCCC(=O)O)cc21
10,inactive,COc1cc(C(=O)O)ccc1Cn1ccc2ccc(NS(=O)(=O)Cc3ccccc3)cc21
11,inactive,COc1cc(C(=O)O)ccc1Cn1ccc2ccc(NC(=O)Nc3ccccc3)cc21
12,inactive,CCCCCC(=O)Nc1ccc2cnn(Cc3ccccc3C(=O)O)c2c1
13,inactive,CCCCCC(=O)Nc1ccc2cn(Cc3ccc(C(=O)O)cc3)nc2c1
14,inactive,COC(=O)Nc1ccc2ccn(Cc3ccc(C(=O)O)cc3OC)c2c1
15,inactive,CCCCCC(=O)Nc1ccc2c(cnn2Cc2ccc(C(=O)O)cc2)c1
16,inactive,COc1cc(C(=O)O)ccc1Cn1ccc2ccc(NC(=O)Cc3ccc(OC)c(OC)c3)cc21
17,inactive,COc1cc(C(=O)O)ccc1Cn1ccc2ccc(NC(=O)Cc3ccc(-c4ccccc4)cc3)cc21
18,inactive,CCCCCC(=O)N(C)c1ccc2ccn(Cc3ccc(C(=O)O)cc3OC)c2c1

# Species on record: Cavia porcellus
# Assay: as §3
# Assay type: functional, organism-based
# Conditions: Trachea
# Method in brief: as §2
row,Compound,inhibition
1,CCCCC(CC)C(=O)Nc1ccc2cnn(Cc3ccc(C(=O)O)cc3OC)c2c1 (stereo unspecified),inactive
